Source: ChEMBL document CHEMBL4732170, “Discovery of Small-Molecule Antagonists of the PWWP Domain of NSD2” (J Med Chem, 2021)
Active and inactive are the calls of the source. No cut-off for these calls is given here.

What was measured:
[1] = biological target: T1, Histone-lysine N-methyltransferase NSD2 (Homo sapiens) (UniProt O96028); conditions: filed as antagonist, dose 400.0 µM
T1 sequence (whole entry): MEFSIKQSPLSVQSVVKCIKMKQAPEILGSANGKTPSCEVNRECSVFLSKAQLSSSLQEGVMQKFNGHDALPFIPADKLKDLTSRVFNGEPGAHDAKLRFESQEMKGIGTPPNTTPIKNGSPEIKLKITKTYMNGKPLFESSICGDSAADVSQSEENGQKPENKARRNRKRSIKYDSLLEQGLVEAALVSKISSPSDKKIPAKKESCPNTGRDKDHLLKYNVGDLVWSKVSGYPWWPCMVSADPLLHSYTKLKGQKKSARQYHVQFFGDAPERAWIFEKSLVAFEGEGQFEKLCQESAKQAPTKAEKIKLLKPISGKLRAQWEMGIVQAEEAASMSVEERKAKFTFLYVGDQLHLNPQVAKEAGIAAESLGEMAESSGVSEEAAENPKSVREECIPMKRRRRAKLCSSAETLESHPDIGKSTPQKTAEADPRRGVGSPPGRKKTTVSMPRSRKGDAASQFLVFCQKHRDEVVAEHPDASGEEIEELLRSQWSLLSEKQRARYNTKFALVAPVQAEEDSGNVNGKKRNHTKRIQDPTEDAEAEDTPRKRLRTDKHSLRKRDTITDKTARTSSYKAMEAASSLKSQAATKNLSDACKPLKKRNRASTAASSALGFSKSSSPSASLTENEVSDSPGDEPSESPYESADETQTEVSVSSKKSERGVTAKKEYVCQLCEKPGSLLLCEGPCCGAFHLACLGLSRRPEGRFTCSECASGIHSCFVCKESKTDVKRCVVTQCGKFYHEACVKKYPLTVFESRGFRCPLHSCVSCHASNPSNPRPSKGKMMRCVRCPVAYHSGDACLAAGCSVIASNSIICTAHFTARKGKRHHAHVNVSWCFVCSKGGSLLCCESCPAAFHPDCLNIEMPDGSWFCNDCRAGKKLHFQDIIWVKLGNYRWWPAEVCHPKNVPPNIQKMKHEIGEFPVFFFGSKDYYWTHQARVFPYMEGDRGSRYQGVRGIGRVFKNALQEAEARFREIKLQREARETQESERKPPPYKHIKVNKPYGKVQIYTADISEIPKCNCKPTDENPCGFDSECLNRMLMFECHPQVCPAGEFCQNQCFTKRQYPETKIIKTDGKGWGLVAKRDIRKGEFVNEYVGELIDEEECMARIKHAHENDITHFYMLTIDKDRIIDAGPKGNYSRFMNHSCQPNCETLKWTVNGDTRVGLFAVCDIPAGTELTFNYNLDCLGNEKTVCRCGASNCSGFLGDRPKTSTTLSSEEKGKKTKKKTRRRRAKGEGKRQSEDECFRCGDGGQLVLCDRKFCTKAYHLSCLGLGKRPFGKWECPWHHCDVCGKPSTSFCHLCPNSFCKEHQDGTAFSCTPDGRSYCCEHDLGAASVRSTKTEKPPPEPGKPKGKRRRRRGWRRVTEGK

[2] = biological target: T2, Histone-lysine N-methyltransferase NSD2 (Homo sapiens, UniProt O96028); assay: Binding affinity to NSD2 PWWP1 domain (unknown origin) assessed as dissociation constant by surface plasmon resonance analysis
T2 sequence (O96028 whole entry): T1 sequence (whole entry)
Summary of the method: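 SPR in single-cycle kinetics, HBS-EP buffer (20 mM HEPES pH 7.4, 150 mM NaCl, 3 mM EDTA, 0.05% Tween-20) with 5% DMSO. Ten concentrations from 200 μM top, twofold dilutions. Contact time 60 s, dissociation 120 s, flow 75 μL/min; Kd derived.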

[3] = biological target: T2, Histone-lysine N-methyltransferase NSD2; assay: Binding affinity to NSD2 PWWP1 domain (unknown origin) assessed as dissociation constant by isothermal titration calorimetric analysis
Summary of the method: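 Reverse ITC: purified NSD2-PWWP1 (aa 211-350, human, E. coli-expressed, His-tag removed) dialyzed into 20 mM Tris pH 7.5, 100 mM NaCl. Protein at 1 mM titrated into cell holding 40 μM ligand, 1% DMSO in both. Twelve 4 μL injections at 25 °C. Kd from one-binding-site model fit.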

[4] = biological target: DNA mismatch repair protein Msh6 (Homo sapiens) (UniProt P52701); assay: Binding affinity to MSH6 PWWP domain (unknown origin) assessed as aggregation temperature at 400 uM by heating at 25 to 85 degC by differential static light scattering method
[5] = biological target: T3, Zinc finger MYND domain-containing protein 11 (Homo sapiens) (UniProt Q15326); assay: Binding affinity to ZMYND11 PWWP1 domain (unknown origin) assessed as aggregation temperature at 400 uM by heating at 25 to 85 degC by differential static light scattering method
T3 sequence (whole entry): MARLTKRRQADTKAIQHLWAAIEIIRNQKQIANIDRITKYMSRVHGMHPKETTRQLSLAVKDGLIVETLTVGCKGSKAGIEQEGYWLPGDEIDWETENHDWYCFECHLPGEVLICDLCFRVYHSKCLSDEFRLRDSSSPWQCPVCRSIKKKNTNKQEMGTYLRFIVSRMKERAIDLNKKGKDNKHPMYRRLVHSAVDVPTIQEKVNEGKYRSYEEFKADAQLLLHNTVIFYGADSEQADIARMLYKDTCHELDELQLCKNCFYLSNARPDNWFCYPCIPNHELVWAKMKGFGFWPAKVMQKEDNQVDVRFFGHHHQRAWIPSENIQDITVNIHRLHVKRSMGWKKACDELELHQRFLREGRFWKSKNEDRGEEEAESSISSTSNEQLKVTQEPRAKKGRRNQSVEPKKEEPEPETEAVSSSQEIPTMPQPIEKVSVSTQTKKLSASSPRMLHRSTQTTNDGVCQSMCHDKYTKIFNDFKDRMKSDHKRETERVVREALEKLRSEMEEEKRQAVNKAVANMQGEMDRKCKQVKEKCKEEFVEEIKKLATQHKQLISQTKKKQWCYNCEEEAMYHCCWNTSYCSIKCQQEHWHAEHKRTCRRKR

[6] = biological target: DNA (cytosine-5)-methyltransferase 3B (Homo sapiens) (UniProt Q9UBC3); assay: Binding affinity to DNMT3b PWWP domain (unknown origin) assessed as aggregation temperature at 400 uM by heating at 25 to 85 degC by differential static light scattering method

Sequence of DNA mismatch repair protein Msh6 (Homo sapiens) (P52701 whole entry, the tested form may be a part): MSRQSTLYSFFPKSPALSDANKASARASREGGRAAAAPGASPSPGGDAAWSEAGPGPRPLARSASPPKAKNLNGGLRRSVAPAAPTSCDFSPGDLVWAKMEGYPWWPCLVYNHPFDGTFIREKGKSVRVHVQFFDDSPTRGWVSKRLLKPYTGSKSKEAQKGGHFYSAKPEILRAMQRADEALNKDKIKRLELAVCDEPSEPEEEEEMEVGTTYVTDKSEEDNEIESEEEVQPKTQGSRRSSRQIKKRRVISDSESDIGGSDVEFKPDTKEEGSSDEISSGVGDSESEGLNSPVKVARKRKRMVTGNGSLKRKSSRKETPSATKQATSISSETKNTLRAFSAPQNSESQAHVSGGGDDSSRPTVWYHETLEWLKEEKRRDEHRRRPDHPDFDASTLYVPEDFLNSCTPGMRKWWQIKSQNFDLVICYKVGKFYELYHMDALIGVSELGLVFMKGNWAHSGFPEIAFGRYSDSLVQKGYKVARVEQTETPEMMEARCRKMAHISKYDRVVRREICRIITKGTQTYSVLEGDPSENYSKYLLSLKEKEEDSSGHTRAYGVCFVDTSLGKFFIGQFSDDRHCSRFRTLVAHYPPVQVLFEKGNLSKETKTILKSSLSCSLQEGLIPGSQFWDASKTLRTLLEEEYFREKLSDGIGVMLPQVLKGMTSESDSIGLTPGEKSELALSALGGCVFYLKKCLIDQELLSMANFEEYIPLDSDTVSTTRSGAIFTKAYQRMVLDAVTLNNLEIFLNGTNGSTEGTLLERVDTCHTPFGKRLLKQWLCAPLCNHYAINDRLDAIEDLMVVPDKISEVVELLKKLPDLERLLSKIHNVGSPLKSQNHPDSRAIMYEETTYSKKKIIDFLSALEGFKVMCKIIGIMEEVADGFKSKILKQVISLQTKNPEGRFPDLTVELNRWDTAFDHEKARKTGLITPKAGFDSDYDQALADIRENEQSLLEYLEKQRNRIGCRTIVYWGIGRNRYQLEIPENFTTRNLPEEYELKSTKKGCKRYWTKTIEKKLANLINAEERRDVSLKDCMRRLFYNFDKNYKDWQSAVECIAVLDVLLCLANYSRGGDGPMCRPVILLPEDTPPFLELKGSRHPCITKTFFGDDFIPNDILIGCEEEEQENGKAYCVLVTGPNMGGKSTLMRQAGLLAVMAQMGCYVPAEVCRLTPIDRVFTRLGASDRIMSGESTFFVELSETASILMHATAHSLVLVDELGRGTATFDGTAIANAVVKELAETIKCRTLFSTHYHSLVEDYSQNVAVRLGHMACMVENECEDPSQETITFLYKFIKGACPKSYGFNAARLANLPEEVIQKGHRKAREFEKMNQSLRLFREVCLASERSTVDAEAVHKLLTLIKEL

N#Cc1ccc(C(C(N)=O)N2CCC2c2ccc(Cl)cc2)cc1 (stereo unspecified)
deltaT [1]: 3.9 °C
Kd [2]: 41 µM
Kd [3]: 8.9 µM
Activity [4]: inactive
Activity [5]: inactive
Activity [6]: inactive
